Assay results published in paper PMC6368478 (ACS infectious diseases, 2018).

Experiments:
[1] = molecular target: T1, Sts-1HP (Homo sapiens, UniProt Q8TF42); test: OMFP fluorescence phosphatase assay, 1,536-well HTS; type: biochemical; conditions: for Averaged Max. Response (%): LOPAC pilot screen, 5.8 μM nominal concentration, triplicate, OMFP substrate
[2] = read-out: Counterscreen IC50; compound added after NaOH stop, 10-point titration
How it was run: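 Same reagents and protocol as the primary OMFP screen: Sts-1HP at 750 ng/mL final in 30 mM Tris HCl, 75 mM NaCl, 1 mM EDTA, 1 mM DTT; OMFP 50 μM final; 20 min at room temperature in the dark; stopped with NaOH (100 mM final). Test compound is added after the NaOH stop. Fluorescence read; 10-point 3-fold titration in triplicate. IC50 comes from a four-parameter sigmoidal fit with adjustable baseline.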

[3] = molecular target: T1, Sts-1HP; test: pNPP absorbance phosphatase assay, inhibition analysis; type: biochemical; conditions: for Ki Ratio: Ki of construct / Ki of wild-type Sts-1HP, wild-type; for Mode of inhibition: double reciprocal plots, several inhibitor concentrations
[4] = molecular target: T2, PTP-1B (Homo sapiens, UniProt P18031); test: pNPP inhibition analysis, selectivity; type: biochemical; conditions: for Selectivity: more active against Sts-1 than PTP1B: from Ki values, Table 4
T2 sequence (P18031 1-435): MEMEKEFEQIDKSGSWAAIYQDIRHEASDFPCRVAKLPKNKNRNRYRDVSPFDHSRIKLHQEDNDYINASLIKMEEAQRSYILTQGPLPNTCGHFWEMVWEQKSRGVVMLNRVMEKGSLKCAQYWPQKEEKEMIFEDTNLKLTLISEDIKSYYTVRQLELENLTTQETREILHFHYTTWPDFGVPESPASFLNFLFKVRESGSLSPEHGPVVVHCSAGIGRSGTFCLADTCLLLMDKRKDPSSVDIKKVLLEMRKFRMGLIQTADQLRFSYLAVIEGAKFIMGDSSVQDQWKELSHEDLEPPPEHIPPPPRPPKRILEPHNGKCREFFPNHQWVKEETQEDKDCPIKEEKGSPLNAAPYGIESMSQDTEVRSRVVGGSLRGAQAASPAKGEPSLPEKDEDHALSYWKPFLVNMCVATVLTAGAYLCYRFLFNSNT

[5] = molecular target: SHP1 (Homo sapiens, UniProt P29350); test: pNPP inhibition analysis, selectivity; type: biochemical; conditions: for Selectivity: more active against Sts-1 than SHP1: from Ki values, Table 4
[6] = molecular target: Sts-1HP W494F (Homo sapiens, UniProt Q8TF42, W505F); test: pNPP inhibition analysis of Sts-1HP mutant; type: biochemical
How it was run: (§1)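 Mutant Sts-1HP is expressed in E. coli BL21(DE3) and purified. Assay uses 20 mM Tris (pH 7.5), 150 mM NaCl, 5 mM MgCl2 and 1 mM βME with varying pNPP, following pNP release at 405 nm. Initial rates (<10% completion) are measured at several fixed inhibitor concentrations, with controls for compound optical interference, in triplicate. Ki is derived from Km in the presence of inhibitor via a Lineweaver-Burk competitive fit.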

[7] = molecular target: Sts-1HP W494L (Homo sapiens, UniProt Q8TF42, W505L); test: pNPP inhibition analysis of Sts-1HP mutant; type: biochemical
How it was run: as §1

[8] = molecular target: Sts-1HP W494H (Homo sapiens, UniProt Q8TF42, W505H); test: pNPP inhibition analysis of Sts-1HP mutant; type: biochemical
How it was run: as §1

[9] = molecular target: Sts-1HP Y596F (Homo sapiens, UniProt Q8TF42, Y607F); test: pNPP inhibition analysis of Sts-1HP mutant; type: biochemical
How it was run: as §1

[10] = molecular target: Sts-1HP Y596L (Homo sapiens, UniProt Q8TF42, Y607L); test: pNPP inhibition analysis of Sts-1HP mutant; type: biochemical
How it was run: as §1

[11] = molecular target: Sts-1; conditions: cited from earlier work

T1 sequence (Q8TF42 384-647 limits assumed): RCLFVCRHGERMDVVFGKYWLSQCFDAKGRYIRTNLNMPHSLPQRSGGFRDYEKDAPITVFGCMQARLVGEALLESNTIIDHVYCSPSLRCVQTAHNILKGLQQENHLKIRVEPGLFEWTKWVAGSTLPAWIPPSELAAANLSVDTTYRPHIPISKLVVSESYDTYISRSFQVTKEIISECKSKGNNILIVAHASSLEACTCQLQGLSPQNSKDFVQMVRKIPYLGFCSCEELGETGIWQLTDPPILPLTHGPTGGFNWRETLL
Chain of SHP1 (P29350 whole entry): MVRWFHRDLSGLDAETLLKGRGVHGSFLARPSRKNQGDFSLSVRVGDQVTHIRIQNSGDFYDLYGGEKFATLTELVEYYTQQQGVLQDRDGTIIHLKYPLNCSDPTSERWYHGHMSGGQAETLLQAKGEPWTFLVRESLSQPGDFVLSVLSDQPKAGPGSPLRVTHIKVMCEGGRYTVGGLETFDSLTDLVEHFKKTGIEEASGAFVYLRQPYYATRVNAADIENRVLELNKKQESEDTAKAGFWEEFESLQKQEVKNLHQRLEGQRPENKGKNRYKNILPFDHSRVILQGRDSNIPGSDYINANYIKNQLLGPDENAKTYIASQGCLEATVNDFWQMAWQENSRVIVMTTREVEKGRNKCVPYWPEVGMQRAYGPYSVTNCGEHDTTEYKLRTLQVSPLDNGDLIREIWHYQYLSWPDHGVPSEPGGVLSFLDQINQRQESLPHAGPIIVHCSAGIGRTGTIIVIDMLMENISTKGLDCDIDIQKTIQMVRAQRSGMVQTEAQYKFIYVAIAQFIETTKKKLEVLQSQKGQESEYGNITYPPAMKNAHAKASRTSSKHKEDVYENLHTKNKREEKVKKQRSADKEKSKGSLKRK
Chain of Sts-1HP Y596F (Q8TF42 384-647 Y607F): as the sequence (Q8TF42 384-647 limits assumed) above, with Y224F counted along it
Chain of Sts-1HP Y596L (Q8TF42 384-647 Y607L): as the sequence (Q8TF42 384-647 limits assumed) above, with Y224L counted along it
Chain of Sts-1HP W494L (Q8TF42 384-647 W505L): as the sequence (Q8TF42 384-647 limits assumed) above, with W122L counted along it
Chain of Sts-1HP W494F (Q8TF42 384-647 W505F): as the sequence (Q8TF42 384-647 limits assumed) above, with W122F counted along it
Chain of Sts-1HP W494H (Q8TF42 384-647 W505H): as the sequence (Q8TF42 384-647 limits assumed) above, with W122H counted along it

In the case of `NC(Cc1cc(O)c(O)cc1O)C(=O)O` (racemic) [6-Hydroxy-DL-DOPA], the “Averaged Max. Response (%)” value [1] is reported as 64.86%.
With `O=C(O)C1=CC(=C(c2ccc(O)c(C(=O)O)c2)c2ccc(O)c(C(=O)O)c2)C=CC1=O` [Aurintricarboxylic Acid] the “Averaged Max. Response (%)” value [1] was 89.95%.
With `COc1cc(-c2ccc(/N=N/c3ccc4c(S(=O)(=O)O)cc(S(=O)(=O)O)c(N)c4c3O)c(OC)c2)ccc1/N=N/c1ccc2c(S(=O)(=O)O)cc(S(=O)(=O)O)c(N)c2c1O` [Chicago Sky Blue] the IC50 [1] was 1 µM and the IC50 [2] was > 14.5 µM.
For `Nc1c(/N=N/c2ccc(-c3ccc(/N=N/c4cc(S(=O)(=O)O)c5ccccc5c4N)cc3)cc2)cc(S(=O)(=O)O)c2ccccc12` [Congo Red], the IC50 [1] was 0.92 µM, the IC50 [2] was > 14.5 µM and the Ki [3] was 0.079 ± 0.02 µM. For the same compound, the “Ki Ratio” value [3] was 1, the Mode of inhibition [3] was “competitive inhibition” and the Ki [4] was 1.47 ± 0.34 µM. The “Selectivity: more active against Sts-1 than PTP1B” value [4] was “approximately 20 fold”, the Ki [5] was 3.88 ± 0.59 µM and the “Selectivity: more active against Sts-1 than SHP1” value [5] was ~50 fold. The Ki [6] was 1.42 ± 0.32 µM, the Ki [7] was 1.46 ± 0.13 µM and the Ki [8] was 1.07 ± 0.03 µM. The Ki [9] was 0.23 ± 0.02 µM and the Ki [10] was 0.94 ± 0.05 µM.
In the case of `CN(C)[C@@H]1C(O)=C(C(N)=O)C(=O)[C@@]2(O)C(O)=C3C(=O)c4c(O)ccc(Cl)c4[C@@H](O)[C@H]3C[C@@H]12` [Demeclocycline], the IC50 [1] is reported as 4.7 µM and the IC50 [2] is reported as > 14.5 µM.
For `CN(N=O)c1cc(O)ccc1O` [Dephostatin], the “Averaged Max. Response (%)” value [1] was 43.47%.
With `C[C@H]1c2cccc(O)c2C(=O)C2=C(O)[C@]3(O)C(=O)C(C(N)=O)=C(O)[C@@H](N(C)C)[C@@H]3[C@@H](O)[C@@H]21` [Doxycycline] the IC50 [1] was 4.1 µM, the “Averaged Max. Response (%)” value [1] was 45.03% and the IC50 [2] was > 14.5 µM. The Ki [3] was 99 ± 19 µM, the “Ki Ratio” value [3] was 1 and the Mode of inhibition [3] was “competitive inhibition”. For the same compound, the “Selectivity: more active against Sts-1 than PTP1B” value [4] was “more than 200 fold”, the “Ki Doxycycline” value ([4]; pNPP substrate) was “No Inhibition” and the “Selectivity: more active against Sts-1 than SHP1” value [5] was “more than 200 fold”. The “Ki Doxycycline” value ([5]; pNPP substrate) was “No Inhibition”, the Ki [6] was 1420 ± 110 µM and the Ki [7] was 730 ± 40 µM. The Ki [8] was 1480 ± 90 µM, the Ki [9] was 390 ± 40 µM and the Ki [10] was 490 ± 50 µM.
In the case of `Cc1cc(-c2ccc(/N=N/c3ccc4c(S(=O)(=O)O)cc(S(=O)(=O)O)c(N)c4c3O)c(C)c2)ccc1/N=N/c1ccc2c(S(=O)(=O)O)cc(S(=O)(=O)O)c(N)c2c1O` [Evans Blue], the IC50 [1] is reported as 3.1 µM, the IC50 [2] is reported as 23.6 µM and the Ki [3] is reported as 0.39 ± 0.11 µM.
In the case of `O=c1cc(O)cc(/C=C/c2ccc(O)c(O)c2)o1` [Hispidin], the “Averaged Max. Response (%)” value [1] is reported as 44.44%.
In the case of `C[C@](N)(Cc1ccc(O)c(O)c1)C(=O)O` [L-α-methyl DOPA], the “Averaged Max. Response (%)” value [1] is reported as 57.45%.
In the case of `C=C1c2c(Cl)ccc(O)c2C(=O)C2=C(O)[C@]3(O)C(=O)C(C(N)=O)=C(O)[C@@H](N(C)C)[C@@H]3[C@@H](O)[C@H]12` [Meclocycline], the IC50 [1] is reported as 1.8 µM and the IC50 [2] is reported as > 14.5 µM.
In the case of `C=C1c2cccc(O)c2C(=O)C2=C(O)[C@]3(O)C(=O)C(C(N)=O)=C(O)[C@@H](N(C)C)[C@@H]3[C@@H](O)[C@H]12` [Methacycline], the IC50 [1] is reported as 0.67 µM, the IC50 [2] is reported as > 14.5 µM and the Ki [3] is reported as 326 ± 35 µM.
With `CN(N=O)c1ccc(O)c(O)c1` [Methyl-3,4-Dephostatin] the “Averaged Max. Response (%)” value [1] was 46.07%.
With `CN(C)c1ccc(O)c2c1C[C@H]1C[C@H]3[C@H](N(C)C)C(O)=C(C(N)=O)C(=O)[C@@]3(O)C(O)=C1C2=O` [Minocycline] the “Averaged Max. Response (%)” value [1] was 32.59%.
For `O=c1c(O)c(-c2ccc(O)cc2O)oc2cc(O)cc(O)c12` [Morin], the “Averaged Max. Response (%)” value [1] was 44.94%.
For `O=C(Nc1ccc(C(=O)Nc2ccc(C(=O)Nc3ccc(S(=O)(=O)O)c4cc(S(=O)(=O)O)cc(S(=O)(=O)O)c34)cc2)cc1)Nc1ccc(C(=O)Nc2ccc(C(=O)Nc3ccc(S(=O)(=O)O)c4cc(S(=O)(=O)O)cc(S(=O)(=O)O)c34)cc2)cc1` [NF-279], the IC50 [2] was > 29 µM.
With `CN(C)[C@@H]1C(O)=C(C(N)=O)C(=O)[C@@]2(O)C(O)=C3C(=O)c4c(O)cccc4[C@@](C)(O)[C@H]3[C@H](O)[C@@H]12` [Oxytetracyline] the IC50 [2] was > 14.5 µM.
For `O=C1C(=NNc2ccc(S(=O)(=O)O)cc2)C(c2ccc([N+](=O)[O-])cc2)=NN1c1ccccc1` [PHPS1, 4-[2-[1,5-dihydro-3-(4-nitrophenyl)-5-oxo-1-phenyl-4H-pyrazol-4-ylidene]hydrazinyl]-benzenesulfonic acid], the IC50 [1] is given as 17.6 µM and the Ki [11] is given as 1 µM.
For `Cc1nc(N=Nc2cc(S(=O)(=O)O)c3cc([N+](=O)[O-])cc(S(=O)(=O)O)c3c2)c(COP(=O)(O)O)c(C=O)c1O` [PPNDS], the IC50 [2] was > 29 µM.
With `Nc1c(S(=O)(=O)O)cc(Nc2ccc(Nc3nc(Cl)nc(Nc4cccc(S(=O)(=O)O)c4)n3)c(S(=O)(=O)O)c2)c2c1C(=O)c1ccccc1C2=O` [Reactive Blue 2] the “Averaged Max. Response (%)” value [1] was 58.99%.
In the case of `CN(C)[C@@H]1C(O)=C(C(N)=O)C(=O)[C@@]2(O)C(O)=C3C(=O)c4c(O)cccc4[C@@](C)(O)[C@H]3C[C@@H]12` [Tetracycline], the IC50 [1] is reported as 1.9 µM, the IC50 [2] is reported as > 14.5 µM and the Ki [3] is reported as 199 ± 20 µM.
